Measurements collected from several papers.
Each line is one published result; the experiments were not run side by side.
Target: Inhibitor of nuclear factor kappa-B kinase subunit beta (IKBKB, Homo sapiens, UniProt O14920)
Sequence (O14920 1-756, as in one of the studies): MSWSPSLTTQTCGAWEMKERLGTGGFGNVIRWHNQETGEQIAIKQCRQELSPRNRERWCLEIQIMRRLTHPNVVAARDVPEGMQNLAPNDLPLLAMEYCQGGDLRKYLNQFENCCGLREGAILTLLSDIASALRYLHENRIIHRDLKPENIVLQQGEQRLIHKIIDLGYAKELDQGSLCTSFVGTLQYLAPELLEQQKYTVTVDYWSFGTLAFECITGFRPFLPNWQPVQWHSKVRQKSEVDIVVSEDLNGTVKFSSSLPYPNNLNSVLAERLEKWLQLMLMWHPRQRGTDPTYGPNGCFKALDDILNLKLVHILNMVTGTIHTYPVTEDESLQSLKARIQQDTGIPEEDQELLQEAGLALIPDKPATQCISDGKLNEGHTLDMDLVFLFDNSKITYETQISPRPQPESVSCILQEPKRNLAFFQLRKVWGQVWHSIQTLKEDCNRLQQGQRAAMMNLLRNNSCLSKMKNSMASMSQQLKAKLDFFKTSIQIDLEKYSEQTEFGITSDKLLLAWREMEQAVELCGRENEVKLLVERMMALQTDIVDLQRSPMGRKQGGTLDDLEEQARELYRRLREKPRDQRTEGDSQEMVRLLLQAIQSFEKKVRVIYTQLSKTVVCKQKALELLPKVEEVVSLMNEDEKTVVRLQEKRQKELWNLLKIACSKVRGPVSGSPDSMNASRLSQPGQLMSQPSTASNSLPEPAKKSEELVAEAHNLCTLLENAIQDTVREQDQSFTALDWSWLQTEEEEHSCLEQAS

Compound	effect on	action	method	concentration	endpoint	value
COc1ccc2oc(-c3ccc4nc(N)oc4c3)c/c(=N\c3ccccc3NC(=O)CCN)c2c1	binding			1 µM	remaining binding	102%
C=CC(=O)N1CCC[C@@H](n2nc(-c3ccc(Oc4ccccc4)cc3)c3c(N)ncnc32)C1	enzyme activity	inhibitor		1 µM	inhibition	30%
CN1CCN(C(=O)c2ccc(NC(=O)Nc3ccc(N(C)c4ccnc(Nc5ccc(CS(C)(=O)=O)cc5)n4)cc3)cc2)CC1	binding		competition with immobilised ligand	1 µM	remaining binding	70%
CCCCC(=O)Nc1ccc(-c2ccc3ncn(CCC)c(=O)c3c2)cn1	binding		competition with immobilised ligand	0.5 µM	remaining binding	100%
N#Cc1ccc(NC(=O)Nc2ccccc2)cc1	cell-free assay		competition with immobilised ligand	25 µM	remaining binding	100%
C#Cc1cnc(Nc2ccnc(CO)c2)nc1Nc1ccccc1S(C)(=O)=NC#N (centres unmarked)	cell-free assay			1 µM	remaining signal	97%
CO[C@@H]1[C@H](N(C)C(=O)c2ccccc2)C[C@H]2O[C@]1(C)n1c3ccccc3c3c4c(c5c6ccccc6n2c5c31)C(=O)NC4	enzyme activity	inhibitor		1 µM	inhibition	13%
Cc1ccc(NC(=O)c2ccnc(C(F)(F)F)c2)cc1-c1cc(OCCO)nc(N2CCOCC2)c1	binding		competition with immobilised ligand	1 µM	remaining binding	97%
